Compound activity deposited in PubChem by several laboratories.
Hits are enriched below; roughly 3.4% of the tested compounds scored in any of these assays.
TMEM16A act = activators or potentiators of mouse TMEM16A chloride channel | Q8BHY3 | 340,000 compounds, 0.3% hits | B-score at 10 µM | HEK293 TMEM16A/YFP-H148Q/I152L, iodide quench fluorescence; stronger effect = lower value;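 active = fluorescence-ratio B-score plate-corrected deviation score at least 3 library SD below zero, with starting fluorescence score within 5 deviations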;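 also: channel opened by trigger with iodide after compound preincubation; score built on the fluorescence ratio of max minus min over baseline; more negative score means more quench and so TMEM16A activation or potentiation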
MC4R barr agon = activates human MC4R beta-arrestin recruitment; U2OS MC4R beta-arrestin complementation, luminescence; percent of melanotan II response, DMSO zero; activation, % at 8.9 µM; 360,000 compounds, 0.98% hits; AID 540308;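 active = activation above a per-plate cutoff, the mean activation of sample wells on that plate plus 3 SD, cut at about 8% in these data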
beta cell repl = induces beta-cell replication in MIN6 cells. MIN6 cells proliferation, ATPlite luminescence, 48 h; cells starved in 0.2% serum; 100% = growth in 10% serum. proliferation, % at 10 µM. AID 2380. 330,000 compounds, 0.29% hits;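 active = compounds whose signal lies at least 3.5 SD above the mean of all wells on their plate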;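 also: 0% = DMSO-treated cells in low-serum medium and 100% = 10% serum control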
MC4R antag cAMP = antagonists of human melanocortin 4 receptor (MC4R). MC4R-expressing cells, MTII-stimulated cAMP, LANCE TR-FRET. AID 540295. inhibition, % at 6.5 µM. P32245. 360,000 compounds, 0.48% hits;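 active = inhibition above its plate's cutoff, the mean of tested wells on that plate plus 3 SD, cut at about 29% in these data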;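 also: 0% = Melanotan II alone and 100% = Melanotan II plus saturating MCL0020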
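Assay system: U2OS-MC4R stable cell line; Also added: Melanotan II; Technique: Eu-cAMP/anti-cAMP TR-FRET, emission 671 nm; Times: 30-min compound, 1-h challenge, 1-h detection, room temperature.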
TMEM16A inh = blocks the mouse calcium-activated chloride channel TMEM16A; AID 588511; HEK293 TMEM16A/YFP iodide influx fluorescence, ionomycin; 310,000 compounds, 1.2% hits; normalized B-score (activity score, 25-100; higher = stronger inhibition) at 10 µM;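 active = ratio plate-corrected score three or more library SD toward inhibition, starting fluorescence score within five deviations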;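 also: score derived from kinetic fluorescence span divided by baseline fluorescence per well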
HTR2A ag = mouse HTR2A agonism via beta-arrestin recruitment | 360,000 compounds, 0.66% hits | P35363 | activation, % at 7.6 µM | CHO-K1 mHTR2A beta-arrestin complementation, luminescence; percent of 30 µM serotonin response | AID 624169;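 active = activation above a run cutoff, the mean activation of all tested compounds plus 3 SD, cut at about 14% in these data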;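 also: 0% = plate median of compound wells and 100% = 30 µM serotonin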
Target sequence (P35363 whole entry, looked up): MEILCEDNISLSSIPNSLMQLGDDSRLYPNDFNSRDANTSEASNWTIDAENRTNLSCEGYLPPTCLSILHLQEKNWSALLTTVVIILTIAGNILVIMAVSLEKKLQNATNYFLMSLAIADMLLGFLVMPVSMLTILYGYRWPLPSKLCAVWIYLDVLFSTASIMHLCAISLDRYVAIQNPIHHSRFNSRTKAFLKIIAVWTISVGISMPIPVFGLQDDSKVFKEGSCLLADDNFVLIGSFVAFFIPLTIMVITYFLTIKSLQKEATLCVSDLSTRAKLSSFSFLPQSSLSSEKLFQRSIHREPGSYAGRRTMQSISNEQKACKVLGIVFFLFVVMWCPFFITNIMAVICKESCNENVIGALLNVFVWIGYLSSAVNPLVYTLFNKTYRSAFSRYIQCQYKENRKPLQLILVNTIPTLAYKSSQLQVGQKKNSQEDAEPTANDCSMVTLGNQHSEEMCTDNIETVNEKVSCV
OPRM1 ag = counter-screen for mouse HTR2A agonists: human mu opioid receptor agonists; shares compounds with HTR2A ag; U2OS OPRM1 beta-arrestin PathHunter, luminescence; DMSO 0%, DAMGO 9.3 µM 100%; activation, % at 9.3 µM; 2,300 compounds, 5.3% hits; AID 624380;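 active = mean activation above the mean of DMSO-only wells plus 3 SD, cut at about 0.5% in these data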
HTR2A ag conf = confirmation of mouse HTR2A serotonin receptor agonists. shares compounds with HTR2A ag. CHO-K1 PathHunter beta-arrestin recruitment, luminescence; DMSO 0%, 30 µM serotonin 100%. activation, % at 7.6 µM. 2,300 compounds, 19% hits. AID 624381;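 active = mean activation across triplicates above the hit threshold derived in the original primary screen, cut at about 15% in these data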
Starred values were filed as active, the others as inactive; i = inactive; . = not tested or not shown.

SMILES	TMEM16A act	MC4R barr agon	beta cell repl	MC4R antag cAMP	TMEM16A inh	HTR2A ag	OPRM1 ag	HTR2A ag conf
COc1ccccc1NC(=O)CN1CCN(c2ccccn2)CC1	i	-1.2	-2.6	-1.1	i	16.1*	-0.4	37.1*
O=C(C[n+]1ccccc1)N/N=C/c1c(F)cccc1Cl	i	1.5	-0.3	-2.3	i	-1.2	.	.
C=CCn1c(N)c(C(=O)Nc2cccc(C)c2)c2nc3ccccc3nc21	i	-1.4	-5.2	5.8	i	19.7*	-0.5	0.8
Cc1ccc(O)c(NC(=O)c2cc3nc4c(c(C(F)(F)F)n3n2)CCc2ccccc2-4)c1	i	0.8	-4.8	14.0	i	15.8*	0.0	8.6
O=C(Nc1cccnc1)c1cc(-c2ccco2)on1	i	-1.0	-1.3	2.0	i	20.3*	-0.6	-2.3
Cc1ccc(NC(=O)CN2CCN(c3ccccn3)CC2)cc1S(=O)(=O)N(C)C	i	0.6	-2.2	-1.1	i	51.4*	-0.5	117.9*
CC1CCCN(c2ccc(C(=O)Nc3ccc4c(c3)OCO4)cc2[N+](=O)[O-])C1 (centres undefined)	i	-1.2	-5.8	2.6	i	38.4*	-0.7	9.3
Cc1csc(NC(=O)CSc2nc3sc(C)c(C)c3c(=O)[nH]2)n1	i	4.0	-1.7	-1.2	i	0.5	.	.
Cc1nc(SCC(=O)N2CCN(C(=O)c3cccs3)CC2)c2c(C)c(C)sc2n1	i	-1.8	-1.6	2.1	.	16.1*	-0.5	1.2
COc1cc(NC(=O)c2c(F)c(F)c(OC)c(F)c2F)ccc1NC(=O)c1cccs1	i	0.3	3.8	6.7	i	16.2*	-0.7	-5.9
CCOC(=O)Cc1nnc(NC(=O)C(CC)Sc2nncn2C)s1 (centres undefined)	i	-0.6	-0.7	-5.5	i	14.4*	-0.7	-3.7
COc1ccccc1NC(=O)COC(=O)Cc1c[nH]c2ccccc12	i	2.0	-1.0	1.9	i	15.3*	-0.5	-5.4
CC(=O)c1cccc(CN2CCN(Cc3ccc(C)cc3)C(CCO)C2)c1 (centres undefined)	i	-0.3	2.1	13.1	i	-6.5	.	.
CC(C)Oc1ccc(C(CC(=O)O)c2ccc(F)cc2)cc1 (centres undefined)	i	-1.2	-0.7	4.0	i	-1.2	.	.
CCN1CCN(C(CNS(=O)(=O)c2ccc(OC)c(C)c2)c2cccnc2)CC1 (centres undefined)	i	-2.1	-1.4	-5.4	i	20.2*	-0.7	-3.2
COc1ccccc1CNc1nc(Nc2ccccc2-n2cccn2)c2sccc2n1	.	8.2	.	12.4	.	-5.6	.	.
CCOc1ccc(/C=C\c2nc(O)c([N+](=O)[O-])c(=O)[nH]2)cc1OCC	i	-0.1	1.1	9.5	i	14.6*	-0.6	-2.6
CC1CN(C(=O)CS(=O)(=O)Cc2ccc(Cl)cc2)CC(C)O1 (centres undefined)	i	-3.0	-1.3	2.5	i	14.7*	-0.6	0.6
Cc1noc(C)c1CCC(=O)Nc1cc(C(=O)O)ccc1Cl	.	-0.2	.	11.7	.	9.2	.	.
CN1CCc2c(sc3c2c(=O)n(-c2cccc(Cl)c2)c2nncn32)C1	i	-0.9	4.2	5.4	i	23.0*	0.3	2.0
CCN(CC(=O)NCc1ccc(Cl)cc1)C(=O)c1ccc(C#N)cc1	i	-1.9	-2.9	0.0	i	4.3	.	.
O=C(c1cccs1)N1CCN(Cc2ccccc2)CC1	i	-1.5	0.0	-1.8	i	27.8*	-0.4	93.0*
CC(=NC1CC1)c1c(-c2ccccc2)[nH]n(-c2nc3ccccc3s2)c1=O	i	1.4	-1.3	15.7	i	14.7*	-0.7	10.6
Cc1ccc(S(=O)(=O)c2cnc(-c3ccccc3)nc2N2CCN(C)CC2)cc1	i	-0.3	-4.9	-1.7	i	51.5*	-0.5	17.0*
COCCNC(=S)N(CCc1c(C)[nH]c2ccc(F)cc12)Cc1ccco1	i	0.1	-1.1	-0.8	i	27.9*	-0.3	-2.8
SMILES	TMEM16A act	MC4R barr agon	beta cell repl	MC4R antag cAMP	TMEM16A inh	HTR2A ag	OPRM1 ag	HTR2A ag conf
Cc1ccc(C2C(C(=O)c3ccco3)=C(O)C(=O)N2c2nnc(C)s2)cc1 (centres undefined)	i	0.5	1.1	11.3	i	-1.0	.	.
COc1cccc(NC(=O)c2ccccc2F)c1	i	0.4	-9.0	3.8	i	-0.3	.	.
Cc1cc(C)n2nc(CNS(=O)(=O)c3ccc(C(C)(C)C)cc3)nc2n1	.	-0.2	.	0.2	.	22.1*	0.3	1.6
O=C(N/N=C/c1c[nH]c2ccccc12)c1cc(-c2ccc(-c3ccccc3)cc2)n[nH]1	i	2.2	-5.9	9.2	i	-2.6	.	.
O=C(CSc1nnc(CNC(=O)c2ccc(F)cc2)o1)Nc1nccs1	i	1.4	-3.4	4.2	i	14.4*	-0.6	-3.0
COc1ccc(C)cc1Nc1nc(N)c2cc(OC)c(OC)cc2n1	i	-2.7	-7.0	-5.6	i	-10.9	.	.
Cc1cc(CNC(=O)COc2ccccc2)c2ccccc2n1	i	0.4	.	-3.0	.	15.9*	-0.1	-4.3
CN(C(=O)CSC1=NCCS1)c1ccccc1	i	-1.7	-1.3	2.1	i	14.7*	0.9*	0.3
O=C(/C=C/[C@H]1O[C@@H](n2ccc(=O)[nH]c2=O)[C@H](O)[C@@H]1O)NCCN1CCCCC1	.	.	.	.	.	16.0*	-0.7	-3.2
COCCNC(=O)COC(=O)/C=C/c1c(C)nn(Cc2ccc(Cl)cc2Cl)c1Cl	i	1.2	-5.6	-6.0	i	34.7*	-0.5	-4.7
CC(C)CC(=O)Nc1nnc(SCC(=O)NCc2ccc3c(c2)OCO3)s1	i	-3.3	-3.1	9.7	i	14.5*	-0.5	-2.6
Cc1ccc(C(=O)N/C(=C\c2cccs2)C(=O)NCCCn2ccnc2)cc1	i	3.0	0.4	10.8	i	5.9	.	.
CC(Oc1ccc(Br)cc1)C(=O)N(Cc1ccccc1)c1c(N)n(Cc2ccccc2)c(=O)[nH]c1=O (centres undefined)	.	-0.5	.	15.4	.	2.4	.	.
